Assay results reported in ChEMBL document CHEMBL1130313, “1-[(omega-aminoalkyl)amino]-4-[N-(omega-aminoalkyl)carbamoyl]-9-oxo-9, 10-dihydroacridines as intercalating cytotoxic agents: synthesis, DNA binding, and biological evaluation” (J Med Chem, 1997).

Tests used:
A2780 = assay: Cytotoxic potency required to inhibit A2780 cell growth by 50% after cell drug contact for 96 hrs; format: functional, cell-based; conditions: Homo sapiens, A2780, 96 h
Outline: (§1)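 Human ovarian carcinoma (A2780, CH1, SKOV-3) or melanoma G-361 cells were plated at 100-5000 cells and allowed to adhere overnight. Aqueous drug at pH 7.0, diluted from DMSO stock, was applied at various concentrations for 96 h continuous exposure at 37 °C. Growth was measured by sulforhodamine B protein staining. IC50 is 50% growth inhibition versus untreated controls.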

Calf thymus DNA [1] = assay: Inhibitory concentration against ethidium:Calf thymus DNA(0.1:1) binding at pH 5; format: nucleic-acid assay; conditions: Bos taurus
Outline: (§2)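 Q (quenching) assay at pH 5: DNA at 20 μM DNAp (CT-DNA, [poly(dA-dT)]2 or [poly(dG-dC)]2) with 2 μM ethidium bromide. Buffer is 9.3 mM NaCl, 2 mM NaOAc, 0.1 mM EDTA, 0.01 M ionic strength. Drug (stock ~5 mM in DMSO) is added serially at 20 °C. Fluorescence is read with excitation 546 nm and emission 595 nm. Q is the concentration halving bound-ethidium fluorescence; mean of three.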

Calf thymus DNA [2] = assay: Inhibitory concentration against ethidium:calf thymus DNA (1.26:1) binding at pH 5; format: nucleic-acid assay; conditions: Bos taurus
Outline: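 Ethidium displacement at pH 5: 1.26 μM ethidium bromide with 1 μM CT-DNA in 9.3 mM NaCl, 2 mM NaOAc, 0.1 mM EDTA. Drug (stock ~5 mM in DMSO) is added serially at 20 °C. Fluorescence is read with excitation 546 nm and emission 595 nm. C50 is the concentration reducing bound-ethidium fluorescence by 50%; mean of three.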

Calf thymus DNA [3] = assay: Inhibitory concentration against ethidium:Calf thymus DNA (1.26:1) binding at pH 7; format: nucleic-acid assay; conditions: Bos taurus
Outline: (§3)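 Ethidium displacement at pH 7: 1.26 μM ethidium bromide with 1 μM CT-DNA in 10 mM TES, 0.1 mM EDTA. Drug (stock ~5 mM in DMSO) is titrated in at 20 °C. Read-out is excitation 546 nm, emission 595 nm. C50 is the drug concentration cutting bound-ethidium fluorescence by 50%; mean of three determinations.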

CH1 [4] = assay: Cytotoxic potency required to inhibit CH1 cell growth by 50%; format: functional, cell-based; conditions: Homo sapiens; outline: as §1
Nucleic Acid [5] = assay: Concentration required to give 50% fluorescence quenching of bound ethidium for [ethidium]: [(poly dG-dC)]2 DNA in ratio of 0.1:1 at pH 5; format: nucleic-acid assay; outline: as §2
Nucleic Acid [6] = assay: Concentration required to give 50% fluorescence quenching of bound ethidium for [ethidium]: [poly(dA-dT)]2 DNA in ratio of 0.1:1 at pH 5; format: nucleic-acid assay; outline: as §2
L1210 = assay: Cytotoxic potency required to inhibit L1210 cell growth by 50% after cell drug contact for 48 hrs; format: functional, cell-based; conditions: Mus musculus, L1210, 48 h
Outline: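 Mouse L1210 leukemia cells at 5 × 10^4 cells/mL were exposed for 48 h at 37 °C to aqueous drug solutions (≤0.5% v/v DMSO). Surviving cells were counted by Coulter counter against drug-free controls to give IC50. Assays were done in duplicate.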

SK-OV-3 = assay: Cytotoxic potency required to inhibit SKOV-3 cell growth 50%; format: functional, cell-based; conditions: Homo sapiens; outline: as §1
[7] = Partition coefficient (logP); format: physicochemical; conditions: octanol/water
G-361 = assay: Cytotoxic potency required to inhibit G-361 cell growth by 50%; format: functional, cell-based; conditions: Homo sapiens; outline: as §1
HT-29 = assay: Cytotoxic potency required to inhibit HT-29 cell growth by 50% after cell drug contact for 144 hrs; format: functional, cell-based; conditions: Homo sapiens, HT-29, 144 h
CH1 [8] = assay: Cytotoxic potency against CH1 cell proliferation; format: functional, cell-based; conditions: Homo sapiens; outline: as §1
Calf thymus DNA [9] = assay: Inhibitory concentration against ethidium:Calf thymus DNA(1.26:1) binding at pH 7; format: nucleic-acid assay; conditions: Bos taurus; outline: as §3

SMILES	IC50 (A2780) [nM]	Q (Calf thymus DNA [1]) [µM]	C50 (Calf thymus DNA [2]) [µM]	C50 (Calf thymus DNA [3]) [µM]	IC50 (CH1 [4]) [nM]	Q (Nucleic Acid [5]) [µM]	Q (Nucleic Acid [6]) [µM]	IC50 (L1210) [nM]	IC50 (SK-OV-3) [nM]	logP [7]	IC50 (G-361) [nM]	IC50 (HT-29) [nM]	IC50 (CH1 [8]) [nM]	C50 (Calf thymus DNA [9]) [µM]
Nc1ccc2c(O)c3ccc(N)cc3nc2c1	37000	340	660	630	> 100000	280	> 400	35000	> 100000					
c1ccc2nc3ccccc3cc2c1 [ACRIDINE]	> 100000	24	142	320		22	26							
CN(C)CCNC(=O)c1ccc(N(C)CCN(C)C)c2c(O)c3ccccc3nc12	410	14	4.8	0.94	3400	15	13	1650	1000	4.21	1500	3000		
CN(C)CCNC(=O)c1ccc(NCCNCCO)c2c(O)c3ccccc3nc12	17	4.2	2	0.35	16	4.7	3.8	35	170	4.09	280	140		
COc1ccc2nc3c(C(=O)NCCN(C)C)ccc(NCCN(C)C)c3c(O)c2c1	57	5.8	3.1	0.69	490	6.5	5.3	410	420	5.32	1250	500		
O=C(NCCN1CCCCC1)c1ccc(NCCN2CCCCC2)c2c(O)c3ccccc3nc12	24	4.4	0.83	0.28	1200	5.6	3.4	1200	620	7.73	670	450		
Nc1ccc2cc3ccc(N)cc3nc2c1		20				14	24							
O=C1c2c(O)ccc(O)c2C(=O)c2c(NCCNCCO)ccc(NCCNCCO)c21 [MITOXANTRONE]	0.55	0.34	0.021	0.037	2.65	0.37	0.32	0.4			0.65	10		
CN(C)CCNC(=O)c1ccc(NCCN(C)C)c2c(O)c3cc([N+](=O)[O-])ccc3nc12	42	2.1	0.61	0.17	175	2.4	1.8	460	210	5.68	1800	190		
O=C(NCCN1CCOCC1)c1ccc(NCCN2CCOCC2)c2c(O)c3ccccc3nc12	1500	4.8	16	3.7	1250	6	3.7	440	7400	4.42	7200	4500		
CN(C)CCNC(=O)c1ccc(NCCN(C)C)c2c(=O)c3ccccc3[nH]c12	15	3.3	1.1	0.34		3.5	3.1	44	400	5.12	15	94	20	
CN(C)CCCNC(=O)c1ccc(NCCCN(C)C)c2c(O)c3ccccc3nc12	110	4.8	3.2	0.38	335	6.6	3.2	520	400	5.76	3600	580		
Cn1cc(NC(=O)c2cc(NC(=O)c3cc(NC=O)cn3C)cn2C)cc1C(=O)NCCC(=N)N		39.5	5	1.3		130	1.6							
CN(C)CCNC(=O)c1ccc(NCCN(C)C)c2c(O)c3cc(O)ccc3nc12	51	4.8	2.2	0.37	640	5.4	4.4	140	170	4.77	300	2000		
N=C(N)c1ccc(/N=N/Nc2ccc(C(=N)N)cc2)cc1		9	4.4	1.5		19	5							
CCN(CC)CCNC(=O)c1ccc(NCCN(CC)CC)c2c(O)c3ccccc3nc12	760	27	20	2.3	1250	36	19	3300	2400	7.25	6200	5700		
O=c1c2ccccc2[nH]c2ccccc12 [ACRIDONE]	> 100000	> 400			77000	340	> 500	> 100000	> 100000		> 100000			
COc1cc(NS(C)(=O)=O)ccc1Nc1c2ccccc2nc2ccccc12		3.8	8.9			4.5	25							
O=C(NCCNCCO)c1ccc(NCCNCCO)c2c(O)c3ccccc3nc12	4800	3.2	1.7		165	4.1	2.6	4000	21500	3.15	15500	> 23000		0.36
